MEKK2 WT-MEK5 = raises or lowers MEK5 binding to wildtype human MEKK2 PB1 domain; Q9Y2U5; binding response (% of control), % at 10 µM; actives 1.1% (n = 290,000); bead flow cytometry, Alexa488-MEK5 binding to MEKK2 WT; actives lie on both sides; in the data active means binding response below about 67% or above about 130%
IMP-1 inh-1 = inhibitors of Pseudomonas aeruginosa IMP-1 metallo-beta-lactamase | actives 0.45% (n = 290,000) | purified IMP-1, nitrocefin hydrolysis, epi-absorbance fluorescence | inhibition, % at 5.6 µM;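 active means inhibition above the mean plus 3 SD of all compounds in the same screening run, cut at about 4.5% in these data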;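 further: 0% = IMP-1 with DMSO and 100% = DMSO wells lacking enzyme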
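system = purified recombinant IMP-1 beta-lactamase | amount = 0.2 nM IMP-1, as dispensed | medium = HEPES buffer pH 7.1 with ZnSO4 and Brij 35 | times = 25 °C, 15 min preincubation, 25 min reaction | detection = plate fluorescence quenching by hydrolysis product, ex 480/em 530 nm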
VIM-2 inhibitor = inhibitors of Pseudomonas aeruginosa VIM-2 metallo-beta-lactamase. purified VIM-2, nitrocefin hydrolysis, epi-absorbance fluorescence. actives 0.89% (n = 290,000). inhibition, % at 5.6 µM;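 active means inhibition above the mean of all tested compounds plus 3 SD, cutoff set per screening run, cut at about 7.5% in these data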;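 further: red hydrolysis product quenches plate fluorescence so inhibitors raise well fluorescence; 0% = enzyme with DMSO and 100% = DMSO without enzyme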
MEKK3 PB1 HTS = MEKK3-MEK5 PB1 interaction, increase or decrease | Q99759 | actives 1.4% (n = 290,000) | bead-based flow cytometry, Alexa488-MEK5 binding to MEKK3; actives lie on both sides; 0 = blocked by unlabeled MEK5, 100 = vehicle | binding response (% of control), % at 10 µM;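 active means binding response more than 3 SD above or below the average of its plate-row segment, actives on both sides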;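 further: Alexa488 bead fluorescence after subtracting the streptavidin-only scavenger bead signal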
Target sequence (Q99759 whole entry, looked up): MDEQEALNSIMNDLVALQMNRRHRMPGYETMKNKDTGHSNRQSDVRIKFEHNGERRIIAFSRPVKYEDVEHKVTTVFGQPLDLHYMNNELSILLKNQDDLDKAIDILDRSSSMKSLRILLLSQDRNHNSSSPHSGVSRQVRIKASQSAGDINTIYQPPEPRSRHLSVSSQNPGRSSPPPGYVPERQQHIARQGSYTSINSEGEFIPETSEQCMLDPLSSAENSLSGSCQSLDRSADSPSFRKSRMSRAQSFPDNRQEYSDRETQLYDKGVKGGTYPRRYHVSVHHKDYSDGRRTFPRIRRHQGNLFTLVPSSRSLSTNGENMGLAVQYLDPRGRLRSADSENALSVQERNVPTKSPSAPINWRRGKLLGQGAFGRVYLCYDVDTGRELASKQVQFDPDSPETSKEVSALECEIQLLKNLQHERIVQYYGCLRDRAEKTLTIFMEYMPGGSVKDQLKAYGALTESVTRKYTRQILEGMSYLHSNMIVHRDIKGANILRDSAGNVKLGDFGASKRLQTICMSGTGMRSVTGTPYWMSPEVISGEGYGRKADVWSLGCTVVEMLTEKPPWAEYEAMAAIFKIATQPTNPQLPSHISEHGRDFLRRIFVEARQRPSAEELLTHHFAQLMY
MEKK2mut PB1 HTS = signal of MEK5 binding to mutant human MEKK2 PB1 domain. percent response, % at 10 µM. bead flow cytometry, Alexa488-MEK5 binding to MEKK2 mutant. actives 0.35% (n = 290,000); in the data active means percent response above about 24%, passing the limit was not always enough
IMP-1 inh-2 = blocks IMP-1 metallo-beta-lactamase in VIM-2 selectivity screen. shares compounds with VIM-2 inhibitor. purified IMP-1, nitrocefin hydrolysis, epi-absorbance fluorescence. inhibition, % at 5.6 µM. 1,300 tested, under 10 active. AID 1856; call rule not given here;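 further: 0% = enzyme with vehicle and 100% = vehicle without enzyme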
VIM-2 FRET inh = VIM-2 FRET inhibition, artifact counter-screen; inhibition, % at 5.6 µM; actives 23% (n = 1,300); shares compounds with VIM-2 inhibitor; purified VIM-2, CCF2 FRET substrate hydrolysis;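 active means inhibition above the mean of all tested compounds plus 3 SD, cut at about 19% in these data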;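 further: 0% = VIM-2 plus DMSO and 100% = no enzyme wells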
TEM-1 inh = blocks E. coli TEM-1 beta-lactamase in VIM-2 selectivity screen. shares compounds with VIM-2 inhibitor. Purified TEM-1, nitrocefin hydrolysis, epi-absorbance fluorescence. inhibition, % at 5.6 µM. actives 3% (n = 1,300);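 active means inhibition above that campaign's mean inhibition plus 3 SD, cut at about 0.46% in these data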;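 further: 0% = TEM-1 with DMSO and 100% = TEM-1 with 100 µM potassium clavulanate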
VIM-2 confirm 2 = confirmation of P. aeruginosa VIM-2 metallo-beta-lactamase inhibitors; shares compounds with VIM-2 inhibitor; purified VIM-2, nitrocefin hydrolysis, epi-absorbance; inhibition, % at 5.6 µM; actives 96% (n = 1,300); AID 2187;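 active means inhibition of the VIM-2 beta-lactamase enzyme above about 11% from the earlier first-round screen, limit read from the data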;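 further: 0% = VIM-2 with DMSO and 100% = buffer wells without enzyme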
Active calls of the source: *; nt = not tested or not shown. An excerpt weighted towards active compounds, which were near 3.4% of everything screened.

SMILES	MEKK2 WT-MEK5	IMP-1 inh-1	VIM-2 inhibitor	MEKK3 PB1 HTS	MEKK2mut PB1 HTS	IMP-1 inh-2	VIM-2 FRET inh	TEM-1 inh	VIM-2 confirm 2
Cc1c(OC(C)C(=O)NCc2cccnc2)ccc2c3c(c(=O)oc12)CCCC3 (stereo not drawn)	106.0	-1.5	13.6*	98.0	3.0	-2.2	-3.4	-11.9	24.0*
Cc1cc(=O)oc2c3c(cc(OCC(=O)N4CCC[C@H]4C(=O)O)c12)OC(C)(C)CC3	104.0	-2.1	25.5*	101.0	0.0	-2.9	46.3*	-3.3	29.3*
Fc1ccccc1-n1c(-c2ccc3ccccc3n2)n[nH]c1=S	108.0	-0.3	-0.4	104.0	3.0	nt	nt	nt	nt
Cn1c2ccccc2c(=O)c2ccc(F)cc21	97.0	-4.5	13.0*	100.0	4.0	-2.4	-22.5	-9.5	23.6*
Oc1ccc(CCNc2c3ccccc3nc3ccccc23)cc1O	133.0	-4.6	17.1*	104.0	8.0	-4.2	-0.2	-5.6	21.3*
CSc1cccc(CN2CCN(CCc3ccccc3)C(CCO)C2)c1 (stereo not drawn)	98.0	-2.5	0.0	99.0	-2.0	nt	nt	nt	nt
CCC/C(=C1/C(=O)CC(C)(C)C(C(=O)OC)C1=O)N1CCCC1 (stereo not drawn)	100.0	-2.5	-1.1	97.0	-6.0	nt	nt	nt	nt
CN(C)CCN(Cc1ccco1)C(=O)c1cc2c(Cl)nc3ccccc3c2s1	114.0	-0.9	12.7*	98.0	-8.0	-2.0	0.2	-4.0	36.4*
CCn1c2ccccc2c2nnc(SCC(N)=O)nc21	107.0	-5.5	4.9	107.0	0.0	nt	nt	nt	nt
Cc1ccc(C(=O)NC(=S)Nc2ccc(S(=O)(=O)N3CCN(C)CC3)cc2)cc1	nt	-1.9	31.4*	nt	nt	-2.0	-0.2	-8.1	62.7*
CCN(CC)CCNC(=O)c1cc2c(=O)n(C)c3ccccc3c2n1C	94.0	-3.8	19.6*	93.0	-2.0	-2.6	1.9	-5.0	30.8*
CCN(CC)CCOc1ncnc2c1oc1ccccc12	102.0	-0.3	14.6*	101.0	1.0	-2.8	1.0	-4.9	13.8*
CCN1CCN(c2ccc(N=Cc3ccccc3O)cc2)CC1	107.0	-10.3	39.6*	105.0	1.0	-7.8	-4.9	-6.3	28.0*
CC(C)Sc1nc(N2CCOCC2)c2c(c1C#N)CC(C)(C)SC2	93.0	-1.6	1.5	98.0	-3.0	nt	nt	nt	nt
COCC(C)n1c(SCC(=O)NNC(=O)c2ccccc2)nc2ccccc2c1=O (stereo not drawn)	92.0	1.6	-2.8	96.0	2.0	nt	nt	nt	nt
CCNc1nc(CC)nc2c1oc1ccccc12	95.0	-2.8	2.5	98.0	-3.0	nt	nt	nt	nt
COc1ccc(/C=C/C(=O)c2ccccc2O)cc1	96.0	-3.5	-5.4	99.0	4.0	nt	nt	nt	nt
O=C(CSc1ncnc2c1cnn2-c1ccccc1Cl)N1CCN(C(=O)c2ccco2)CC1	107.0	-4.7	-0.7	104.0	6.0	nt	nt	nt	nt
Cc1nn(-c2ccccc2)c(C)c1C(=O)Nc1ccc(N2CCOCC2)cc1	100.0	-3.3	-1.6	101.0	-3.0	nt	nt	nt	nt
CCc1cc(=O)oc2c(C)c(OCC(=O)NC3CC(C)(C)NC(C)(C)C3)ccc12	102.0	-3.6	14.3*	99.0	1.0	-2.2	-0.8	-9.3	22.2*
CCCCN(CC)CCNC(=O)c1cc2c(C)nc3ccccc3c2o1	105.0	-1.6	14.1*	96.0	6.0	-4.3	1.1	-7.3	17.0*
CC1(C)CC(NC(=O)COc2ccc3c4c(c(=O)oc3c2)CCCC4)CC(C)(C)N1	116.0	2.4	19.9*	106.0	7.0	-2.9	-1.6	-5.5	25.6*
Cc1ccc(Nc2nc(N3CCOCC3)nc(N3CCOCC3)n2)cc1	103.0	-0.5	-2.9	100.0	0.0	nt	nt	nt	nt
